{"source": "ChEMBL document CHEMBL1127039", "about": "“Nonpeptide angiotensin II antagonists derived from 4H-1,2,4-triazoles and 3H-imidazo[1,2-b][1,2,4]triazoles” (J Med Chem, 1993)", "data": [{"target": "T1, Type-1 angiotensin II receptor (Oryctolagus cuniculus, UniProt P34976)", "T1 sequence (P34976 whole entry)": "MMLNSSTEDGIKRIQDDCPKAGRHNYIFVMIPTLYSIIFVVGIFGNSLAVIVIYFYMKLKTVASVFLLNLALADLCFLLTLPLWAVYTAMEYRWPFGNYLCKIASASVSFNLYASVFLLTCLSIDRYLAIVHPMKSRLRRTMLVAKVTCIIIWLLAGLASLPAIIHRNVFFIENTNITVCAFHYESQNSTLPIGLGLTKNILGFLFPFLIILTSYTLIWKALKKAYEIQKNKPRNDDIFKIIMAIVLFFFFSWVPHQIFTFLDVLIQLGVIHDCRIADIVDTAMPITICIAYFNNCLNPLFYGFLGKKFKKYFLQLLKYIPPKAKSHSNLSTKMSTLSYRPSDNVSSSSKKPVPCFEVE", "assay": "Displacement of [125I]-Sar1-Ile8-A II at the rabbit aorta angiotensin II receptor, type 1", "assay_type": "tissue-based", "how_it_was_run": "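Rabbit aorta membranes in 50 mM Tris-HCl pH 7.4, 5 mM MgCl2, 0.2 mg/mL bacitracin; 0.2% BSA only in original version. Nonspecific binding with 1 μM unlabeled Sar1Ile8-AII. Filtration, gamma counting. Duplicate tubes, five concentrations; IC50 from nonlinear regression of displacement curves, sometimes averaged over separate assays.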", "units": {"IC50": "nM"}, "values": [{"molecule": "CCCCCc1nnc(SCc2ccc(Cl)cc2)n1Cc1ccc(-c2ccccc2-c2nn[nH]n2)cc1", "IC50": 94}, {"molecule": "CCCc1nnc(SCc2ccccc2)n1Cc1ccc(NC(=O)c2ccccc2C(=O)O)cc1", "IC50": 120}, {"molecule": "CCCCc1nnc(OCCc2ccccc2)n1Cc1ccc(-c2ccccc2-c2nnn[nH]2)cc1", "IC50": 63}, {"molecule": "CCCCc1nnc(SCc2ccccc2C)n1Cc1ccc(-c2ccccc2-c2nn[nH]n2)cc1", "IC50": 17}, {"molecule": "CCCCc1nnc(SCc2cccc(C(=O)OC)c2)n1Cc1ccc(NC(=O)c2ccccc2C(=O)O)cc1", "IC50": 30}, {"molecule": "CCCCc1nnc([S+]([O-])Cc2ccc(OC)cc2)n1Cc1ccc(NC(=O)c2ccccc2C(=O)O)cc1", "note": "(configuration not stated)", "IC50": 7.4}, {"molecule": "CCCSc1nnc(Cc2ccccc2)n1Cc1ccc(NC(=O)c2ccccc2C(=O)O)cc1", "IC50": 380}, {"molecule": "CCCCc1nnc(SCc2cccc(OC)c2)n1Cc1ccc(-c2ccccc2-c2nn[nH]n2)cc1", "IC50": 94}, {"molecule": "CCCCc1nnc(Sc2ccccc2)n1Cc1ccc(-c2ccccc2-c2nn[nH]n2)cc1", "IC50": 100}, {"molecule": "CCCCc1nnc(C(=O)NCc2ccccc2)n1Cc1ccc(-c2ccccc2-c2nnn[nH]2)cc1", "IC50": 57}, {"molecule": "CCCCc1nnc(SCC(C)C)n1Cc1ccc(-c2ccccc2-c2nn[nH]n2)cc1", "IC50": 72}, {"molecule": "CCCCc1nnc([S+]([O-])Cc2ccccc2C(=O)O)n1Cc1ccc(-c2ccccc2-c2nnn[nH]2)cc1", "note": "(configuration not stated)", "IC50": 10}, {"molecule": "CCSc1nnc(-c2ccccc2)n1Cc1ccc(NC(=O)c2ccccc2C(=O)O)cc1", "IC50": 1900}, {"molecule": "CCCCc1nnc(SCc2ccccc2C#N)n1Cc1ccc(NC(=O)c2ccccc2C(=O)O)cc1", "IC50": 60}, {"molecule": "CCCCc1nn2cc(CC)nc2n1Cc1ccc(-c2ccccc2-c2nn[nH]n2)cc1", "IC50": 55}, {"molecule": "CCCCc1nnc(SCc2ccc(OC)cc2)n1Cc1ccc(-c2ccccc2-c2nnn[nH]2)cc1", "IC50": 31}, {"molecule": "CCCCc1nn2cc(C)nc2n1Cc1ccc(-c2ccccc2-c2nnn[nH]2)cc1", "IC50": 55}, {"molecule": "CCCCc1nn2c(-c3ccccc3)c(C)nc2n1Cc1ccc(-c2ccccc2-c2nnn[nH]2)cc1", "IC50": 170}, {"molecule": "CCCCc1nnc(SCc2ccccc2C(=O)OC)n1Cc1ccc(-c2ccccc2-c2nnn[nH]2)cc1", "IC50": 90}, {"molecule": "CCCCc1nnc(SCc2ccccc2CO)n1Cc1ccc(-c2ccccc2-c2nn[nH]n2)cc1", "IC50": 36}, {"molecule": "CCCCc1nnc(SCc2cccc(C)c2)n1Cc1ccc(NC(=O)c2ccccc2C(=O)O)cc1", "IC50": 32}, {"molecule": "CCCCc1nnc(NCc2ccc(OC)cc2)n1Cc1ccc(-c2ccccc2-c2nnn[nH]2)cc1", "IC50": 780}, {"molecule": "CCCCc1nnc(SC(CC)C(=O)OC)n1Cc1ccc(NC(=O)c2ccccc2C(=O)O)cc1", "note": "(configuration not stated)", "IC50": 300}, {"molecule": "CCCCc1nc(Cl)c(CC(=O)OC)n1Cc1ccc(NC(=O)c2ccccc2C(=O)O)cc1", "IC50": 420}, {"molecule": "CCCSc1nnc(CCCc2ccccc2)n1Cc1ccc(NC(=O)c2ccccc2C(=O)O)cc1", "IC50": 320}, {"molecule": "CCCCc1nnc(-c2ccco2)n1Cc1ccc(NC(=O)c2ccccc2C(=O)O)cc1", "IC50": 1000}, {"molecule": "CCSc1nnc(C(F)(F)F)n1Cc1ccc(NC(=O)c2ccccc2C(=O)O)cc1", "IC50": 4800}, {"molecule": "CCCCc1nnc(SCc2cccc(C(=O)O)c2)n1Cc1ccc(NC(=O)c2ccccc2C(=O)O)cc1", "IC50": 15}, {"molecule": "CCCCc1nnc(SCc2ccc(C(=O)OC)cc2)n1Cc1ccc(-c2ccccc2-c2nn[nH]n2)cc1", "IC50": 120}, {"molecule": "CCCCc1nnc(SCCc2ccccc2)n1Cc1ccc(NC(=O)c2ccccc2C(=O)O)cc1", "IC50": 70}, {"molecule": "CCCCc1nnc([S+]([O-])Cc2ccc(OC)cc2)n1Cc1ccc(-c2ccccc2-c2nnn[nH]2)cc1", "note": "(configuration not stated)", "IC50": 50}, {"molecule": "CCCCc1nnc(SCc2ccccc2Cl)n1Cc1ccc(-c2ccccc2-c2nnn[nH]2)cc1", "IC50": 110}, {"molecule": "CCCCc1nnc(SCc2ccccc2[N+](=O)[O-])n1Cc1ccc(-c2ccccc2-c2nnn[nH]2)cc1", "IC50": 130}, {"molecule": "CCCCc1nnc(OCc2ccccc2)n1Cc1ccc(-c2ccccc2-c2nn[nH]n2)cc1", "IC50": 370}, {"molecule": "CCCCc1nnc(S)n1Cc1ccc(-c2ccccc2C(=O)O)cc1", "IC50": 860}, {"molecule": "CCCCc1nn2c(C)c(-c3ccccc3)nc2n1Cc1ccc(-c2ccccc2-c2nnn[nH]2)cc1", "IC50": 13}, {"molecule": "CCCCc1nnc(SCc2ccc(C(F)(F)F)cc2)n1Cc1ccc(NC(=O)c2ccccc2C(=O)O)cc1", "IC50": 42}, {"molecule": "CCCCc1nnc(S(C)(=O)=O)n1Cc1ccc(-c2ccccc2-c2nn[nH]n2)cc1", "IC50": 400}, {"molecule": "CCCCc1nnc(SCc2ccc3ccccc3c2)n1Cc1ccc(NC(=O)c2ccccc2C(=O)O)cc1", "IC50": 49}, {"molecule": "CCCCc1nnc(SCC(=O)NC)n1Cc1ccc(NC(=O)c2ccccc2C(=O)O)cc1", "IC50": 720}, {"molecule": "CCCSc1nnc(CSc2ccccc2)n1Cc1ccc(NC(=O)c2ccccc2C(=O)O)cc1", "IC50": 1200}, {"molecule": "CCCCc1nn2c(C)c(C)nc2n1Cc1ccc(-c2ccccc2-c2nn[nH]n2)cc1", "IC50": 7.8}, {"molecule": "CCCCc1nnc(SCC2CCCCC2)n1Cc1ccc(-c2ccccc2-c2nn[nH]n2)cc1", "IC50": 36}, {"molecule": "CCCc1nnc(SCc2ccc(Cl)cc2)n1Cc1ccc(-c2ccccc2-c2nn[nH]n2)cc1", "IC50": 98}, {"molecule": "CCCCc1nnc(SCC(=O)OC)n1Cc1ccc(NC(=O)c2ccccc2C(=O)O)cc1", "IC50": 330}, {"molecule": "CCCCc1nnc(SCc2ccccc2Cl)n1Cc1ccc(NC(=O)c2ccccc2C(=O)O)cc1", "IC50": 30}, {"molecule": "CCCCc1nnc(-c2ccccc2)n1Cc1ccc(NC(=O)c2ccccc2C(=O)O)cc1", "IC50": 930}, {"molecule": "CCCCc1nnc(SC)n1Cc1ccc(-c2ccccc2-c2nnn[nH]2)cc1", "IC50": 310}, {"molecule": "CCCCc1nnc(-c2ccncc2)n1Cc1ccc(NC(=O)c2ccccc2C(=O)O)cc1", "IC50": 1400}, {"molecule": "CCCCc1nnc(Sc2ccccc2)n1Cc1ccc(NC(=O)c2ccccc2C(=O)O)cc1", "IC50": 60}, {"molecule": "CCCCc1nnc(SC(C(=O)OC)c2ccccc2)n1Cc1ccc(NC(=O)c2ccccc2C(=O)O)cc1", "note": "(configuration not stated)", "IC50": 6.1}, {"molecule": "CCCCc1nnc([S+]([O-])Cc2ccc(OC)cc2)n1Cc1ccc(NC(=O)c2ccccc2-c2nn[nH]n2)cc1", "note": "(configuration not stated)", "IC50": 28}, {"molecule": "CCCCc1nnc(SCc2ccccc2C(=O)OC)n1Cc1ccc(NC(=O)c2ccccc2C(=O)O)cc1", "IC50": 14}, {"molecule": "CCCCc1nn2c(-c3ccccc3)cnc2n1Cc1ccc(-c2ccccc2-c2nn[nH]n2)cc1", "IC50": 220}, {"molecule": "CCCCc1nnc(SCc2cccc(OC)c2)n1Cc1ccc(NC(=O)c2ccccc2C(=O)O)cc1", "IC50": 21}, {"molecule": "CCCCc1nnc(NCc2ccc(Cl)cc2)n1Cc1ccc(-c2ccccc2-c2nn[nH]n2)cc1", "IC50": 140}, {"molecule": "CCCCc1nnc(SCCc2ccccc2)n1Cc1ccc(-c2ccccc2-c2nnn[nH]2)cc1", "IC50": 35}, {"molecule": "CCCCc1nnc(SC(C(=O)O)c2ccccc2)n1Cc1ccc(NC(=O)c2ccccc2C(=O)O)cc1", "note": "(configuration not stated)", "IC50": 20}, {"molecule": "CCCCc1nnc(SCCO)n1Cc1ccc(NC(=O)c2ccccc2C(=O)O)cc1", "IC50": 480}, {"molecule": "CCCCc1nnc(SCc2ccc(Cl)cc2)n1Cc1ccc(NC(=O)c2ccccc2C(=O)O)cc1", "IC50": 6.8}, {"molecule": "CCSc1nnc(COC)n1Cc1ccc(NC(=O)c2ccccc2C(=O)O)cc1", "IC50": 5200}, {"molecule": "CCCCc1nnc([S+]([O-])Cc2ccc([N+](=O)[O-])cc2)n1Cc1ccc(-c2ccccc2-c2nnn[nH]2)cc1", "note": "(configuration not stated)", "IC50": 8.9}, {"molecule": "CCCSc1nnc(-c2ccccc2)n1Cc1ccc(NC(=O)c2ccccc2C(=O)O)cc1", "IC50": 1600}, {"molecule": "CCCSc1nnc(C(F)(F)F)n1Cc1ccc(NC(=O)c2ccccc2C(=O)O)cc1", "IC50": 2100}, {"molecule": "CCCCc1nnc(SCc2cccc(Cl)c2)n1Cc1ccc(NC(=O)c2ccccc2C(=O)O)cc1", "IC50": 26}, {"molecule": "CCCCc1nnc(C(=O)N(C)c2ccccc2)n1Cc1ccc(-c2ccccc2-c2nnn[nH]2)cc1", "IC50": 350}, {"molecule": "CCCCc1nc2ccccc2n1Cc1ccc(-c2ccccc2-c2nn[nH]n2)cc1", "IC50": 96}]}]}
